Assay outcomes deposited in PubChem by Broad Institute.
Compounds with a hit are over-represented: about 3.5% of the library has one in this group of screens.
Wnt bcat act: activators of Wnt/beta-catenin signaling; Wnt/beta-catenin reporter cell assay, activator, plate reader; 1.2% of 300,000 active; activation, % at 9.35 µM; in the data active means activation above about 30%, passing the limit was not always enough; inconclusive means no clear call, values can overlap the other calls;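 further: 0% = neutral control wells and 100% = positive control wells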
ERAP1 HTS inh: ERAP1 (human) enzyme inhibition; inhibition, % at 10.7 µM; recombinant ERAP1, Leu-AMC fluorescence, 60 min; 0.15% of 340,000 active;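 active means mean replicate inhibition of at least 30%, or all replicates individually reaching that 30% level; inactive means mean below 30% and not every replicate reaching it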;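 further: 0% = neutral control wells and 100% = L-leucinethiol positive control wells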
Target sequence (Q9NZ08 whole entry, looked up): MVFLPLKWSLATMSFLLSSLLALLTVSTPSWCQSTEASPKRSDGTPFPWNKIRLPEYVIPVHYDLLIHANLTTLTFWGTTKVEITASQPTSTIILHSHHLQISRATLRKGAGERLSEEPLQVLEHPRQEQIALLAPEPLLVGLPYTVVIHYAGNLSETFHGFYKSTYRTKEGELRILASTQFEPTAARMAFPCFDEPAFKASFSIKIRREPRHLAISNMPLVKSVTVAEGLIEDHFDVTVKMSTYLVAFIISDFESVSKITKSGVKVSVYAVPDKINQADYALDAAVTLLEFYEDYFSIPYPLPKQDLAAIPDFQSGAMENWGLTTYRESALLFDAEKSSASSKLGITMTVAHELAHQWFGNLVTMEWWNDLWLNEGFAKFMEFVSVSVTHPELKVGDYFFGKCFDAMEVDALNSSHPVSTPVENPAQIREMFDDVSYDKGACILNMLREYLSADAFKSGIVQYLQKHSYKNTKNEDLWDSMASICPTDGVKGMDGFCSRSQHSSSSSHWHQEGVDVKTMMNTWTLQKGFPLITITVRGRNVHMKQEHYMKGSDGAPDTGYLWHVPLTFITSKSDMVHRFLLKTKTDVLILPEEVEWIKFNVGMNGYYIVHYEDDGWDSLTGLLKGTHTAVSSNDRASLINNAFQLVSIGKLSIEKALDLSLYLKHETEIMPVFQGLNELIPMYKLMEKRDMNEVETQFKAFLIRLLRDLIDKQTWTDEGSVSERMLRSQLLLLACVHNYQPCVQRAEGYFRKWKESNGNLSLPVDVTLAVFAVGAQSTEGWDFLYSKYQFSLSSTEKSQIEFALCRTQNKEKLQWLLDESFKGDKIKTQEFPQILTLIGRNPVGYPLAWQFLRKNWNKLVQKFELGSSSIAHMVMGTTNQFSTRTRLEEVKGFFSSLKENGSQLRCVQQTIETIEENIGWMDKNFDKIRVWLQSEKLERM
Cneo AK release: Cryptococcus neoformans lysis via adenylate kinase release | C. neoformans lysis, adenylate kinase release luminescence, 4 h; normalised: neutral wells 0, clomiphene wells 100 | lysis activity, % at 15 µM | 0.2% of 360,000 active;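 active means mean lysis activity across replicates of at least 80%, whatever share of replicates individually reach that level; inactive means mean lysis activity below 80%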
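Material – log-phase Cryptococcus neoformans yeast cells · Input – 5 × 10^6 yeast cells/mL · Medium – fresh YPD growth medium · Doses – single compound concentration per well · Timing – static 4 h at 37 °C with compound, 1 h detection · Detection – adenylate kinase release luminescence · Read-out – signal increase indicating cell lysis · Control set – Clomiphene as positive lysis control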
MITF TRPM1 HTS: activators of MITF-driven TRPM1 promoter activity in SK-MEL-5 cells | SK-MEL-5 TRPM1-promoter luciferase, 24 h; % of positive control, neutral wells = 0 | activation, % at 12.5 µM | 0.75% of 300,000 active | AID 588334;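 active means mean activation of at least 80% with every replicate also reaching 80%; inconclusive means mean reaches 80% but some replicate falls short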;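 further: 0% = neutral control wells and 100% = parthenolide positive control wells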
esBAF inh: inhibitors of esBAF chromatin remodeling in mouse ES cells; Bmi1-luciferase knock-in reporter, 24 h; 100% = twice the neutral-well signal; reporter increase, % at 12.5 µM; 2% of 350,000 active; AID 602393; in the data active means activation above about 40%; inconclusive means no clear call, values can overlap the other calls;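 further: 0% = median of the plate's neutral control wells and 100% = double that signal; a rise in the Bmi1 reporter signal indicates esBAF inhibition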
HIV Env fusion: blocks HIV Env-driven cell-cell fusion; HeLa-JRFL Env/CEM21 cell fusion, luciferase; inhibition, % at 12.3 µM; 1.1% of 360,000 active; AID 651610;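 active means mean replicate inhibition score of at least 50 and every replicate individually at or above 50; inconclusive means only one of the two criteria met; inactive means mean below 50 and not all replicates reaching 50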;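 further: 0% = plate neutral controls and 100% = maraviroc near 300 nM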
Active calls of the source: *; i = inactive; ? = inconclusive; . = no result given; [ ] = another dose, or the depositor's remark.

SMILES | Wnt bcat act | ERAP1 HTS inh | Cneo AK release | MITF TRPM1 HTS | esBAF inh | HIV Env fusion
O=C(CN1CCN(Cc2ccc(Cl)cc2)CC1)N/N=C/c1cccc(F)c1 | 43* | . | 0 | . | . | 22
COc1cc(C(=O)Nc2ccc3c(c2)OCCO3)ccc1OC(F)F | 0 | . | -22 | 98* | 70* | -130
c1csc(-c2nc(NCC3CCCO3)c3ccccc3n2)c1 (stereo unspecified) | 0 | -1 | -1 | -4 | 4 | -4
O=C(N/N=C/c1ccc[nH]1)c1sc2ccccc2c1Cl | 1 | . | -2 | 6 | 55* | -39
COc1cccc(C(=O)Nc2cccc(-c3ccc(N4CCOCC4)nn3)c2)c1 | 22 | 0 | . | 137* | 67* | -23
O=c1cc(-c2ccccc2)oc2ccc(Cl)cc12 | 47* | -3 | . | . | . | -22
CCCN(C)C[C@H]1OCCCC[C@H](C)Oc2ccc(NC(=O)c3ccncc3)cc2C(=O)N([C@H](C)CO)C[C@H]1C | . | . | . | . | 2 | 16[16.7 µM]
Cc1snc(SCC(=O)c2ccc(Cl)cc2)c1C#N | . | . | 0 | 126* | 30 | -27
COc1cc(C)ccc1OCC(=O)Nc1ccc2c(c1)OCO2 | 48* | -1 | -2 | 75 | 17 | -76
CC(C)NC(=O)N(C)C[C@@H]1Oc2ccc(NC(=O)CCCCCC(=O)Nc3ccccc3N)cc2CC(=O)N([C@H](C)CO)C[C@@H]1C | . | 1 | 7 | . | 0 | 20[16.7 µM]
O=C(CCCOc1ccc(Cl)cc1Cl)Nc1ccncc1 | . | . | -2 | 0 | 14 | .
Cn1nnc2cc(NC(=O)Nc3ccccc3F)ccc21 | 50* | -2 | -6 | . | 22 | -53
Cc1noc(C)c1NC(=O)N(C)C[C@H]1OCCCC[C@H](C)Oc2ccc(NC(=O)c3ccccc3)cc2C(=O)N([C@@H](C)CO)C[C@@H]1C | . | 4 | 15 | . | 1 | 26[16.7 µM]
COc1cccc(NC(=O)N[C@@H]2CC[C@H](CC(=O)N3CCOCC3)O[C@@H]2CO)c1 | . | -3 | 30 | . | -1 | 8[16.7 µM]
O=C(Nc1ccc2nn(-c3ccc(F)cc3)nc2c1)c1cccnc1 | 10 | 0 | . | 22 | . | -34
Cc1ccc(-n2nc3c4c(cccc4c2=O)-c2ccccc2-3)cc1 | . | . | -12 | 2 | 1 | 30
CCOC(=O)c1sc(=NC(=O)c2ccccc2)n(C)c1C | 44* | -1 | -3 | 68 | 71* | -33
COc1ccccc1N1CCN(CCOc2c(OC)cccc2OC)CC1 | . | . | . | . | . | 63*
COc1ccccc1C(=O)Nc1ccc(S(=O)(=O)N2CCOCC2)cc1 | . | . | -1 | -6 | . | .
Cc1c(CCOC(=O)CC23CC4CC(CC(C4)C2)C3)sc[n+]1CC(=O)c1ccccc1 | -3 | 1 | . | 2 | . | ?
C[C@@H]1CCCCO[C@H](CN(C)CC2CC2)[C@H](C)CN([C@@H](C)CO)C(=O)c2cc(NS(=O)(=O)c3cccs3)ccc2O1 | . | 0 | . | . | . | .
O=c1[nH]c2ccccc2cc1-c1nnn(-c2ccccc2)n1 | -4 | 0 | 2 | -9 | 5 | -5
CN(C)C(=O)c1cccc(-c2ccc3c(c2)[C@H]2[C@H](CCN2C(=O)C2CCCC2)[C@@H](CO)N3)c1 | . | 2 | . | . | . | .
C[C@@H]1CN([C@H](C)CO)C(=O)c2cc(C3=CCCC3)cnc2O[C@@H]1CN(C)Cc1ccc(C(=O)O)cc1 | . | 0 | -1 | . | -1 | -12[16.7 µM]
C[C@H]1CN([C@@H](C)CO)C(=O)c2cc(NC(=O)CCCN(C)C)ccc2O[C@H]1CN(C)C | . | 2 | -2 | . | -3 | .
SMILES | Wnt bcat act | ERAP1 HTS inh | Cneo AK release | MITF TRPM1 HTS | esBAF inh | HIV Env fusion
C[C@@H]1CN([C@@H](C)CO)C(=O)Cc2cc(NS(C)(=O)=O)ccc2O[C@@H]1CN(C)Cc1ccccc1 | . | -2 | -4 | . | -5 | 3[16.7 µM]
O=C(/C=C/c1c(Cl)cccc1Cl)Nc1ccncc1 | 10 | . | 3 | 88* | 44* | -75
CN(C)C(=O)c1cccc(-c2cccc(-c3nc(C(=O)N4CCOCC4)cc4c3[C@H](CCO)N([S@@](=O)C(C)(C)C)C4)c2)c1 | . | -2 | 6 | . | -2 | -24[16.7 µM]
CO[C@H]1CN(C)C(=O)c2cc(NC(=O)Nc3ccccc3F)ccc2OC[C@H](C)N(C(C)=O)C[C@H]1C | . | -2 | 0 | . | 0 | 13[16.7 µM]
O=C(Nc1ccccc1F)N1CC2(C1)[C@H](c1ccccc1)[C@H](CO)N2C(=O)CC1CC1 | . | 2 | . | . | . | .
Fc1ccc2nc(Nc3nc4cc5c(cc4s3)OCCO5)sc2c1 | . | . | . | 85* | . | -74
CC1(C)Cc2cccc(Oc3cc(NN4CCCCC4)c([N+](=O)[O-])cc3[N+](=O)[O-])c2O1 | -5 | -4 | 0 | -7 | -9 | 72*
CC(C)(C)[S@@](=O)N1Cc2cc(C(=O)NCc3ccccc3F)nc(-c3cccc(-c4cncnc4)c3)c2[C@H]1CCO | . | -1 | 39 | . | 12 | 4[16.7 µM]
C[C@@H]1CCCCO[C@H](CN(C)C)[C@H](C)CN([C@H](C)CO)C(=O)c2cc(NS(=O)(=O)c3ccc(F)cc3)ccc2O1 | . | -2 | 4 | . | -3 | -13[16.7 µM]
Cn1ncc2c(Nc3ccc4ccccc4c3)ncnc21 | 21 | 7 | -17 | 69 | 53* | .
CC(C)NC(=O)Nc1ccc2c(c1)C(=O)N([C@H](C)CO)C[C@@H](C)[C@H](CN(C)Cc1ccc(Oc3ccccc3)cc1)O2 | . | 2 | 0 | . | 2 | .
CS(=O)(=O)N1N=C(c2cccs2)CC1c1ccccc1 (stereo unspecified) | 5 | 0 | 1 | -4 | 3 | 1
CCCNC(=O)N1C[C@H]2[C@@H](c3ccccc31)[C@H](CO)N2CC1CCCCC1 | . | 0 | 1 | . | -4 | .
Cc1cc(C)cc(Nc2ncc3c(n2)CC(c2ccco2)CC3=O)c1 (stereo unspecified) | 6 | . | -9 | 19 | 19 | -23
Cc1ccc2[nH]c3c(=O)[nH]ncc3c2c1 | 1 | 0 | 0 | -8 | 5 | 66*
Cc1cc(C)nc(NC(=O)/C=C/c2ccccc2Cl)c1 | 44* | . | . | 54 | . | -299
COc1ccc(-c2noc(CCC(=O)O)n2)cc1 | 1 | . | . | 4 | . | -10
COc1ccc(OCc2cc(C(=O)NC(C)c3nc(C)cs3)no2)c(Cl)c1 (stereo unspecified) | 1 | 0 | 7 | . | 61* | -21
Cc1cccc(COc2ccc(/C=N/NC(=O)c3nnn(-c4nonc4N)c3CN3CCCCC3)cc2)c1 | 4 | 0 | -4 | 19 | ? | -13
COc1cc(/C=C(\C#N)C(=O)NCc2ccccc2)ccc1OCc1ccc(C(=O)O)cc1 | -2 | . | 3 | 12 | . | 12
O=C(Nc1ccc2[nH]ccc2c1)c1cccs1 | 12 | -2 | -5 | 106* | 8 | -138
CCCN(C)C[C@H]1Oc2cc(-c3ccc(C)cc3)ccc2S(=O)(=O)N([C@H](C)CO)C[C@@H]1C | . | -1 | -2 | . | -7 | 5[16.7 µM]
Cn1c(-c2ccc3ccccc3n2)nc2cnccc21 | -2 | . | 2 | . | 66* | .
Brc1ccc2nc(-c3cccs3)c(NCC3CCCO3)n2c1 (stereo unspecified) | 3 | -3 | . | 11 | 60* | -26
Nc1c(Cl)cc2c(c1Oc1ccccc1)C(=O)c1ccccc1C2=O | 2 | . | 0 | 26 | 18 | 125*
Cc1cc(=O)oc2cc(NC(=O)Cc3ccccc3)ccc12 | 14 | -2 | 2 | 51 | 31 | -10
